Key:
[1] = target: T1, Discoidin domain-containing receptor 2 (Homo sapiens, UniProt Q16832); assay: Inhibition of recombinant human GST-tagged DDR2 cytoplasmic domain (427 to 855 residues) expressed in baculovirus expression system using Fluorescein-poly GAT as substrate incubated for 1 hr in presence of ATP by LanthaScreen Eu kinase assay
T1 sequence (Q16832 whole entry): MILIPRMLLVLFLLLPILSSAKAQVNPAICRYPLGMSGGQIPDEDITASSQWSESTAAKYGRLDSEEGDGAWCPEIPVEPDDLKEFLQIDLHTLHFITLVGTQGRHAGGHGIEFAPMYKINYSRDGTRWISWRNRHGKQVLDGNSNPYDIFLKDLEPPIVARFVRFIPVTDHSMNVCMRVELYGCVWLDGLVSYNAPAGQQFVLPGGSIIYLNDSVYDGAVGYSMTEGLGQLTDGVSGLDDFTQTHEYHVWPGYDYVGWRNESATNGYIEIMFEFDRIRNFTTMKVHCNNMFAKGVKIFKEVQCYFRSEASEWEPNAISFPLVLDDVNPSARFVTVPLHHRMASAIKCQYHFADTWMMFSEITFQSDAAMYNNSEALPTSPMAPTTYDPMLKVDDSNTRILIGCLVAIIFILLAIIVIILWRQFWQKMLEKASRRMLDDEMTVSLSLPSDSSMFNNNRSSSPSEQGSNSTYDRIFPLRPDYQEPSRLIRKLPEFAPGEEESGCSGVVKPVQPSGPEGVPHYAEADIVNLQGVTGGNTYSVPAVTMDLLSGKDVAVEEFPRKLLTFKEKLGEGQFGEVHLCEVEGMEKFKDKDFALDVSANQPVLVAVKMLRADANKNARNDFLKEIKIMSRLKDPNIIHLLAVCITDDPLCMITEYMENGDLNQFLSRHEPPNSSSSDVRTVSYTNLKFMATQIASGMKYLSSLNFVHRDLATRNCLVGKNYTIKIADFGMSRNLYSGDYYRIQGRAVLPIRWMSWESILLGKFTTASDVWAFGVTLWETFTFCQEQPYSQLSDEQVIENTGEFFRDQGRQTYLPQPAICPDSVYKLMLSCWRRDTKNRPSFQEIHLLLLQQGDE
Outline: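 LanthaScreen Eu kinase assay for DDR2; IC50 values are means of three independent experiments, variations <20%.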

[2] = target: Epithelial discoidin domain-containing receptor 1 (Homo sapiens, UniProt Q08345); assay: Binding affinity to wild type human partial length DDR1 (R565 to V876 residues) expressed in bacterial expression system after 1 hr by Kinomescan method
Outline: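 KINOMEscan binding; Kd determined for DDR1 and the off-target kinases DDR2, CAMK1D, CLK4 and TTK.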

[3] = target: T2, Discoidin domain-containing receptor 2 (Homo sapiens) (UniProt Q16832); assay: Inhibition of wild type human partial length DDR2 (V555 to E855 residues) expressed in mammalian expression system assessed as residual enzyme activity at 200 nM after 1 hr by Kinomescan method relative to control
T2 sequence (whole entry): T1 sequence (Q16832 whole entry)

NCI-H1299 [4] = assay: Antimigratory activity against human H1299 cells assessed as reduction in wound closure at 1.25 uM after 24 hrs by bright field microscopic based wound healing assay relative to control; assay type: functional; settings: NCI-H1299, 24 h
Outline: (§1)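 Wound healing (scratch) migration assay in H1299 cells at 1.25, 2.5 and 5.0 μM; wound closure compared with blank control groups.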

NCI-H1299 [5] = assay: Antimigratory activity against human H1299 cells assessed as reduction in wound closure at 5 uM after 24 hrs by bright field microscopic based wound healing assay relative to control; assay type: functional; settings: NCI-H1299, 24 h; outline: as §1
NCI-H1299 [6] = assay: Antiinvasive activity against human H1299 cells at 2.5 uM after 24 hrs by crystal violet staining based transwell assay relative to control; assay type: functional; settings: NCI-H1299, 24 h
Outline: (§2)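 H1299 NSCLC cells; transwell invasion assay over 24 h with compound at 1.25, 2.5 and 5.0 μM; invasion expressed relative to blank control.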

NCI-H1299 [7] = assay: Antiinvasive activity against human H1299 cells after 24 hrs by crystal violet staining based transwell assay; assay type: functional, cell-based; outline: as §2
NCI-H1299 [8] = assay: Antiinvasive activity against human H1299 cells at 5 uM after 24 hrs by crystal violet staining based transwell assay relative to control; assay type: functional; settings: NCI-H1299, 24 h; outline: as §2
Homo sapiens = organism: Homo sapiens; assay: Selectivity index, ratio of IC50 for human recombinant full length His-tagged Bcr-Abl expressed in baculovirus expression system using tyrosine-2 peptide as substrate after 1 hr in presence of […] ATP by FRET based Z'-LYTE assay to IC50 for recombinant human GST-tagged DDR1 catalytic domain (440 to 876 residues) expressed in baculovirus expression system using Fluorescein-poly GAT as substrate incubated for 1 hr in presence of ATP by LanthaScreen Eu kinase assay
Outline: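 Ratio of Bcr-Abl IC50 to DDR1 IC50. Bcr-Abl was measured by FRET-based Z′-Lyte assay and DDR1 by LanthaScreen Eu kinase assay. Each IC50 is the mean of three independent experiments, with variation <20%.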

NCI-H1299 [9] = assay: Antimigratory activity against human H1299 cells assessed as reduction in wound closure at 2.5 uM after 24 hrs by bright field microscopic based wound healing assay relative to control; assay type: functional; settings: NCI-H1299, 24 h; outline: as §1
[10] = target: Calcium/calmodulin-dependent protein kinase type 1D (Homo sapiens, UniProt Q8IU85); assay: Inhibition of wild-type human partial length CAMK1D (M1 to K299 residues) expressed in bacterial expression system assessed as residual enzyme activity at 200 nM after 1 hr by Kinomescan method relative to control
[11] = target: T3, Dual specificity protein kinase TTK (Homo sapiens) (UniProt P33981); assay: Inhibition of wild-type human partial length TTK (N505 to V798 residues) expressed in bacterial expression system assessed as enzyme residual activity at 200 nM after 1 hr by Kinomescan method relative to control
T3 sequence (whole entry): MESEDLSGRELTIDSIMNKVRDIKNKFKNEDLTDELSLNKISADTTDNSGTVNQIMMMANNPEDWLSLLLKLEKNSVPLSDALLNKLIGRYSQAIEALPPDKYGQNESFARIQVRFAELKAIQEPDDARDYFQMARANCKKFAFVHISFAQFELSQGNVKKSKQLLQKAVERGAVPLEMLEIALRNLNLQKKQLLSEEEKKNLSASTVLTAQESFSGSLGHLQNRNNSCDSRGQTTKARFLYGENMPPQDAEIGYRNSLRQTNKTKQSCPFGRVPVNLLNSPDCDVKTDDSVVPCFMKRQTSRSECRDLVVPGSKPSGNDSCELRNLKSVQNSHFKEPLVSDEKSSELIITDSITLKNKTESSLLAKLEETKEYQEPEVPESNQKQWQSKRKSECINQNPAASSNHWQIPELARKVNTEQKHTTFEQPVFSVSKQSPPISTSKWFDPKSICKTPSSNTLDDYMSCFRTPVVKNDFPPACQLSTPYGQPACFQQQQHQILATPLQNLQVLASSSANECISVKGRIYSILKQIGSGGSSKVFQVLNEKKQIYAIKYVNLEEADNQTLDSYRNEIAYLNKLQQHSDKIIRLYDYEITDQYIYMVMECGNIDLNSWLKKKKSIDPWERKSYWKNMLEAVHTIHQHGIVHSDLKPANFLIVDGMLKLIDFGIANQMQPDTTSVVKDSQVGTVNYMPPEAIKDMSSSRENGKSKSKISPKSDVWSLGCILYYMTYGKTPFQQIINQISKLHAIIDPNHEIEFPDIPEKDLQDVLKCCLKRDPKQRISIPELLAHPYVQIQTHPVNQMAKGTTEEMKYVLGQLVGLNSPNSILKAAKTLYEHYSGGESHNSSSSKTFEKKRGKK

Calcium/calmodulin-dependent protein kinase type 1D, sequence (Q8IU85 whole entry, looked up, the tested form may be a part): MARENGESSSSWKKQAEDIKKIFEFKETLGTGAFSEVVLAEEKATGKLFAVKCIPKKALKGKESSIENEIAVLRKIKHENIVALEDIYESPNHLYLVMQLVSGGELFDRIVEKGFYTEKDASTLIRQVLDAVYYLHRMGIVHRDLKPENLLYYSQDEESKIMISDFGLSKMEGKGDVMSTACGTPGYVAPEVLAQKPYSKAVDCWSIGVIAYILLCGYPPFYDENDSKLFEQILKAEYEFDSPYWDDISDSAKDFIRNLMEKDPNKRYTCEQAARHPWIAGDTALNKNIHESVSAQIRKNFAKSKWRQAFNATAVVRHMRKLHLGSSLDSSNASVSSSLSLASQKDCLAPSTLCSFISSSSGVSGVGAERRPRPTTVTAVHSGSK
Epithelial discoidin domain-containing receptor 1, sequence (Q08345 whole entry, the tested form may be a part): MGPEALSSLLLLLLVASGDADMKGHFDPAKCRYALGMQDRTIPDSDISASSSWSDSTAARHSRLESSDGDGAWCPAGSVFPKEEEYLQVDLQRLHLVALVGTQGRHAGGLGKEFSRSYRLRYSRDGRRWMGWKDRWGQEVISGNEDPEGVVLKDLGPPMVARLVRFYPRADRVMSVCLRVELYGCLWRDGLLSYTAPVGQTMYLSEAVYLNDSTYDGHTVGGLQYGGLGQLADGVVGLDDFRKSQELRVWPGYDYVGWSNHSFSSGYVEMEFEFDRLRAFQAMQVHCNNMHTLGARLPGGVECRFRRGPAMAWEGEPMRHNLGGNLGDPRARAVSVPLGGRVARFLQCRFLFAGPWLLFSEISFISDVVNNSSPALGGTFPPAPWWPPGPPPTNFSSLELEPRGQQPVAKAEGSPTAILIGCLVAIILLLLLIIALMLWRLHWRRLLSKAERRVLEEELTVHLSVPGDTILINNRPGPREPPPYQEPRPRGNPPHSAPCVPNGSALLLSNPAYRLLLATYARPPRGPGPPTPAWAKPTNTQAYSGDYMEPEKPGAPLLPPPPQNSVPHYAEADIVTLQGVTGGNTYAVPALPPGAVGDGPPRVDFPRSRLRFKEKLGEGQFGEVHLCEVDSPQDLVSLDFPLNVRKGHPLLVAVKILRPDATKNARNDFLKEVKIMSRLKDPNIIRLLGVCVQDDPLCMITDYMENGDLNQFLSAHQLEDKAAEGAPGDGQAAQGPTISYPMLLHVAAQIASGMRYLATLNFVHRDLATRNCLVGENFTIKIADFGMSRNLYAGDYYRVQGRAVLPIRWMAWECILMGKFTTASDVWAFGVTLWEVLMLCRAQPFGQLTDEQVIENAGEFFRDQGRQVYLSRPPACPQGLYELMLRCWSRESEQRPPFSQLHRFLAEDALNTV

IC50 [1]: 1740 nM
Kd [2]: 7.8 nM
Activity [3]: 15%
Ratio IC50 (Homo sapiens): 420
Activity [10]: 0.9%
Activity [11]: 0%
Compound: CCc1ccc(C(=O)Nc2cc(F)cc(C(F)(F)F)c2)cc1-c1cc(C)cc(-c2cnc3cnccn23)c1
inhibition at 1.25 µM (NCI-H1299 [4]): 40%
inhibition at 5 µM (NCI-H1299 [5]): 84%
inhibition at 2.5 µM (NCI-H1299 [6]): 50%
inhibition (NCI-H1299 [7]): Dose-dependent effect
inhibition at 5 µM (NCI-H1299 [8]): 71%
inhibition at 2.5 µM (NCI-H1299 [9]): 60%

From ChEMBL document CHEMBL4342493, “Design and Optimization of 3'-(Imidazo[1,2-a]pyrazin-3-yl)-[1,1'-biphenyl]-3-carboxamides as Selective DDR1 Inhibitors” (ACS Med Chem Lett, 2020)
